Experimental data reported in ChEMBL document CHEMBL3808340, “Development of Novel 1,2,3,4-Tetrahydroquinoline Scaffolds as Potent NF-κB Inhibitors and Cytotoxic Agents” (ACS Med Chem Lett, 2016).

What was measured:
NCI-H23 = assay: Cytotoxicity against human NCI-H23 cells after 72 hrs by sulforhodamine B assay; assay type: functional; conditions: NCI-H23, 72 h
How it was run: (§1)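 Sulforhodamine B staining following the NCI (USA) protocol was used to estimate cell number indirectly in six human cancer lines. GI50 is the concentration giving a 50% decrease in net cell growth, reported as the mean of three experiments.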

[1] = Inhibition of LPS-induced NFkappaB (unknown origin) transcriptional activity expressed in mouse RAW264.7 cells incubated for 16 hrs by SEAP based reporter gene assay; assay type: cell-based; conditions: RAW264.7, 16 h
MDA-MB-231 = assay: Cytotoxicity against human MDA-MB-231 cells after 72 hrs by sulforhodamine B assay; assay type: functional; conditions: MDA-MB-231, 72 h; how it was run: as §1
[2] = Cytotoxicity against human NUGC3 cells after 72 hrs by sulforhodamine B assay; assay type: functional; conditions: NUGC-3, 72 h; how it was run: as §1
[3] = Cytotoxicity against human PC3 cells after 72 hrs by sulforhodamine B assay; assay type: functional; conditions: PC-3, 72 h; how it was run: as §1
[4] = Cytotoxicity against human HCT15 cells after 72 hrs by sulforhodamine B assay; assay type: functional; conditions: HCT-15, 72 h; how it was run: as §1
ACHN = assay: Cytotoxicity against human ACHN cells after 72 hrs by sulforhodamine B assay; assay type: functional; how it was run: as §1
Homo sapiens [5] = species: Homo sapiens; assay: Potency index, ratio of KL-1156 IC50 to compound IC50 for LPS-induced NFkappaB (unknown origin) transcriptional activity expressed in mouse RAW264.7 cells; assay type: cell-based
RAW264.7 = assay: Inhibition of LPS-induced NFkappaB (unknown origin) transcriptional activity expressed in mouse RAW264.7 cells at 100 uM incubated for 16 hrs by SEAP based reporter gene assay relative to control; assay type: cell-based
Homo sapiens [6] = species: Homo sapiens; assay: Potency index, ratio of PDTC IC50 to compound IC50 for LPS-induced NFkappaB (unknown origin) transcriptional activity expressed in mouse RAW264.7 cells; assay type: cell-based

Structure (SMILES): O=C(Nc1ccccc1C(F)(F)F)C1CCc2ccccc2N1C(=O)c1ccccc1Cl (stereo not given)
- GI50 (NCI-H23): 2150 nM
- IC50 [1]: 900 nM
- GI50 (MDA-MB-231): 2530 nM
- GI50 [2]: 2730 nM
- GI50 [3]: 5140 nM
- GI50 [4]: 4220 nM
- GI50 (ACHN): 3900 nM
- Ratio IC50 (Homo sapiens [5]): 58
- inhibition (RAW264.7): 82%
- Ratio IC50 (Homo sapiens [6]): 41
